# pKi: −log10 of the molar value.
# Tests used:
# [1] = target: T1, Orexin receptor type 2 (Homo sapiens, UniProt O43614); test: Antagonist activity at human OX2 receptor expressed in HEK cells assessed as inhibition of orexin A-induced Ca2+ accumulation after 1 hr by Fluo-4-AM staining-based FLIPR assay; type: functional, cell-based, HEK293
# T1 sequence (O43614 whole entry): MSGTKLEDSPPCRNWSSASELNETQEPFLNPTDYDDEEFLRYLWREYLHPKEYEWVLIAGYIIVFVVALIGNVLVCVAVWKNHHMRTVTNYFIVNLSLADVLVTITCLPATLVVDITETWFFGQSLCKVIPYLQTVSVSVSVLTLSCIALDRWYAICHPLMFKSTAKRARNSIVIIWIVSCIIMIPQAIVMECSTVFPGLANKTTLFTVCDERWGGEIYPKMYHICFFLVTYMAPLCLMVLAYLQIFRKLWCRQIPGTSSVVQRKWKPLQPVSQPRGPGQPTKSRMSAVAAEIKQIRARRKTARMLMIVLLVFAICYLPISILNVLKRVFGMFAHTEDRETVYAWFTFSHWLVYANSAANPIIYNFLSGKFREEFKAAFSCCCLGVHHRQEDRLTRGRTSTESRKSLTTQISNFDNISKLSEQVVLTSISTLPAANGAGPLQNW
# How it was run: (§1)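 Recombinant CHO or HEK cells expressing human OX1R or OX2R, serum-deprived overnight in HEPES buffer pH 7.4 with 1% BSA. Cells were loaded with 2 μM Fluo4-AM plus 0.1 mM probenecid for 1 h. Compound (up to eight concentrations, usually 10⁻⁹–10⁻⁵ M) was added first, then submaximal orexin A 1 h later. Curves run in triplicate; pKi from IC50 by Cheng–Prusoff.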
# [2] = target: T2, Orexin/Hypocretin receptor type 1 (Homo sapiens, UniProt O43613); test: Antagonist activity at human OX1 receptor expressed in CHO cells assessed as inhibition of orexin A-induced Ca2+ accumulation after 1 hr by Fluo-4-AM staining-based FLIPR assay; type: functional, cell-based; how it was run: as §1
# T2 sequence (O43613 whole entry): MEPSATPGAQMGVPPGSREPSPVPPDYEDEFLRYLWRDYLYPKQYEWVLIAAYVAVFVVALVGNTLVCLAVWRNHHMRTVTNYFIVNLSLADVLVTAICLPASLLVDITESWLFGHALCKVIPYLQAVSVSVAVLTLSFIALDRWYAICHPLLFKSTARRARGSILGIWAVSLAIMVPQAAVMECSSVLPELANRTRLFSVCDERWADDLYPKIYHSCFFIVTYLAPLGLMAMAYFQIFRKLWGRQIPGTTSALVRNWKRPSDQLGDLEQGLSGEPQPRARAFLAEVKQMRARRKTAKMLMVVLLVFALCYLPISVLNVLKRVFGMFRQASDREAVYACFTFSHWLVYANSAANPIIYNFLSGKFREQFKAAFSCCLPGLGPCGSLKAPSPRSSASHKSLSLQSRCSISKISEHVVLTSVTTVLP
# [3] = Oral bioavailability in C57BL/6 mouse blood at 3 mg/kg; type: ADME, organism-based
# How it was run: (§2)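 Cassette PK in male C57BL/6 mice (20–30 g), up to five test compounds plus one reference. Iv 1 mg/kg in NMP/blank plasma 10/90 v/v, 5 mL/kg, saphenous vein. Oral 3 mg/kg suspended in 0.5% w/v carboxymethylcellulose in water/Tween 80 (99.5/0.5), 10 mL/kg gavage. Blood sampled 5 min (iv) or 15 min (po) to 24 h, n = 3 per time point, measured by LC/MS/MS.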
# [4] = Ratio of drug level in brain to blood in C57BL/6 mouse at 3 mg/kg, po after 15 mins; type: ADME, organism-based; parameters: dose 3 mg/kg, route oral
# How it was run: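 Male C57BL/6 mice (20–30 g), cassette dosing of up to five compounds plus a reference. Blood and brain collected 15 min post-dose, n = 3. Brain homogenised in 2 mM KH2PO4 and extracted with acetonitrile. LC/MS/MS quantitation; mean brain/blood ratio.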
# [5] = AUC (infinity) in C57BL/6 mouse blood at 3 mg/kg, po; type: ADME, organism-based; parameters: time infinity, dose 3 mg/kg, route oral; how it was run: as §2
# [6] = Cmax in C57BL/6 mouse blood at 3 mg/kg, po; type: ADME, organism-based; parameters: dose 3 mg/kg, route oral; how it was run: as §2
# [7] = Total blood clearance in C57BL/6 mouse at 1 mg/kg, iv; type: ADME, organism-based; parameters: dose 1 mg/kg, route intravenous; how it was run: as §2
# [8] = Volume of distribution at steady state in C57BL/6 mouse at 1 mg/kg, iv; type: ADME, organism-based; parameters: dose 1 mg/kg, route intravenous; settings: in vivo, read-out: Vdss; how it was run: as §2
compound,measurement,setting,value
Cc1cc(C)nc(N2CCC3(CCCN(Cc4n[nH]c5ccccc45)C3=O)CC2)n1,pKi,[1],8.16
same,pKi,[2],6.31
O=C1CCCC2(CCN(c3cnc4ccccc4n3)CC2)N1Cc1cccc2[nH]ccc12,bioavailability,[3],5%
same,Kp at 0.25 h,[4],0.2
same,AUC(0-inf),[5],0.031 µM·h
same,Cmax,[6],18 nM
same,clearance,[7],188 mL/min/kg
same,Vd,[8],3.1 L/kg
same,pKi,[1],9.34
same,pKi,[2],8.04
Cc1cc(C)nc(N2CCC3(CCCC(=O)N3Cc3cccc4[nH]ccc34)CC2)n1,pKi,[1],9.07
same,pKi,[2],6.43
Cc1cc(C)nc(N2CCC3(CCCN(Cc4nn(C)nc4-c4ccccc4)C3=O)CC2)n1,pKi,[1],8.34
same,pKi,[2],6.12
Cc1cc(C)nc(N2CCC3(CCCN(Cc4nn(C)cc4-c4ccccc4)C3=O)CC2)n1,pKi,[1],7.76
same,pKi,[2],6.09
O=C1CCCC2(CCN(c3cnc4ccccc4n3)CC2)N1Cc1c[nH]c2ccccc12,pKi,[1],7.16
same,pKi,[2],6.56
O=C(Cc1ccccc1)N1CCCC12CCN(c1cnc3ccccc3n1)CC2,pKi,[1],6.73
same,pKi,[2],6.02
Cc1ccnc(N2CCC3(CCCN(Cc4c[nH]c5ccccc45)C3=O)CC2)n1,pKi,[1],7.57
same,pKi,[2],5.85
O=C1CCCC2(CCN(c3nc4ccccc4o3)CC2)N1Cc1cccc2[nH]ccc12,pKi,[1],8.50
same,pKi,[2],7.73
Cc1cc(C)nc(N2CCC3(CCCN(Cc4n[nH]cc4-c4ccccc4)C3=O)CC2)n1,pKi,[1],8.41
same,pKi,[2],6.11
Cc1cc(C)nc(N2CCC3(CCCN(Cc4[nH]nnc4-c4ccccc4)C3=O)CC2)n1,pKi,[1],8.93
same,pKi,[2],6.15

# Reference: ChEMBL document CHEMBL2434958, “Identification of a novel series of orexin receptor antagonists with a distinct effect on sleep architecture for the treatment of insomnia” (J Med Chem, 2013)
